In ChEMBL document CHEMBL4619723, “New CDK8 inhibitors as potential anti-leukemic agents - Design, synthesis and biological evaluation” (Bioorg Med Chem, 2020):

Legend:
[1] = molecular target: Cyclin-dependent kinase 8 (Homo sapiens, UniProt P49336); assay: Inhibition of biotinylated ligand binding to wild-type human partial length CDK8 (M1 to T360 residues) expressed in Escherichia coli BL21 measured after 1 hr by kinomescan assay
[2] = molecular target: Serine/threonine-protein kinase 32A (Homo sapiens) (UniProt Q8WU08); assay: Inhibition of biotinylated ligand binding to wild-type human full length YANK1 (M1 to L396 residues) expressed in mammalian expression system at 50 nM measured after 1 hr by kinomescan assay relative to control
Procedure, shortened: (§1)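 Competition binding: kinase was bound to streptavidin beads carrying a biotinylated ligand, with test compound at 50 nM, in 20% SeaBlock, 0.17x PBS, 0.05% Tween 20 and 6 mM DTT for 1 h at rt with shaking. After washing, kinase was eluted with 0.5 μM free ligand and quantified by qPCR. Result is POC relative to the DMSO (100%) and control-compound (0%) references.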

[3] = molecular target: Serine/threonine-protein kinase haspin (Homo sapiens) (UniProt Q8TF76); assay: Inhibition of biotinylated ligand binding to wild-type human partial length HASPIN (I452 to K798 residues) expressed in mammalian expression system at 50 nM measured after 1 hr by kinomescan assay relative to control
[4] = molecular target: Cyclin-dependent kinase 7 (Homo sapiens) (UniProt P50613); assay: Inhibition of biotinylated ligand binding to wild-type human full length CDK7 (M1 to L344 residues) expressed in mammalian expression system at 50 nM measured after 1 hr by kinomescan assay relative to control; procedure, shortened: as §1
Cyclin-dependent kinase 7 (Homo sapiens), sequence (P50613 whole entry, the tested form may be a part): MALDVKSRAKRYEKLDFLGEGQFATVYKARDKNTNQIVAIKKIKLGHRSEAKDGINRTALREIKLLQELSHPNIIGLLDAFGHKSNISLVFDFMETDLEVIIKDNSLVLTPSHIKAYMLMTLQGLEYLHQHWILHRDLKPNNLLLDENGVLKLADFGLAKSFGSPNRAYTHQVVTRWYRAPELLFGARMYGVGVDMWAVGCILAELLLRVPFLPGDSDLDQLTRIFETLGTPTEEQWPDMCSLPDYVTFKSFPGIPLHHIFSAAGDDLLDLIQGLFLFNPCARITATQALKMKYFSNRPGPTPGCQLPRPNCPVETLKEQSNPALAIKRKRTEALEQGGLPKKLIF

[5] = system: OCI-AML-3; assay: cells; conditions: Homo sapiens, OCI-AML-3, 48 h
[6] = molecular target: Serine/threonine-protein kinase pim-2 (Homo sapiens) (UniProt Q9P1W9); assay: Inhibition of biotinylated ligand binding to wild-type human partial length PIM2 (M1 to E291 residues) expressed in bacterial expression system at 50 nM measured after 1 hr by kinomescan assay relative to control
Serine/threonine-protein kinase pim-2 (Homo sapiens), sequence (Q9P1W9 whole entry, looked up, the tested form may be a part): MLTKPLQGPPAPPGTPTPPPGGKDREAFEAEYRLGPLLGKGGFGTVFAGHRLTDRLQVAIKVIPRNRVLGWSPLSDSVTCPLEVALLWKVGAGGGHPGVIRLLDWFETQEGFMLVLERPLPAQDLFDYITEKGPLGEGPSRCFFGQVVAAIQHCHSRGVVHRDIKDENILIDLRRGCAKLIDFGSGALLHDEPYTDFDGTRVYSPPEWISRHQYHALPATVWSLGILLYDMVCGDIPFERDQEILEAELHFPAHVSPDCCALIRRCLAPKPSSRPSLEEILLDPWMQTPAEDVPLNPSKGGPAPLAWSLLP

[7] = molecular target: G protein-coupled receptor kinase 4 (Homo sapiens) (UniProt P32298); assay: Inhibition of biotinylated ligand binding to wild-type human full length GRK4 (M1 to C578 residues) expressed in bacterial expression system at 50 nM measured after 1 hr by kinomescan assay relative to control
Procedure, shortened: (§2)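 Kinase-tagged T7 phage was grown in an E. coli BL21-derived host at 32 °C until lysis, and the lysate was clarified. Kinase was bound to streptavidin beads carrying a biotinylated ligand, with test compound at 50 nM (final DMSO), in binding buffer for 1 h at rt. Bound kinase was eluted and quantified by qPCR. Result is POC relative to the DMSO (100%) and control-compound (0%) references.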

[8] = molecular target: Serine/threonine-protein kinase MAK (Homo sapiens) (UniProt P20794); assay: Inhibition of biotinylated ligand binding to wild-type human partial length MAK (M1 to P314 residues) expressed in bacterial expression system at 50 nM measured after 1 hr by kinomescan assay relative to control
[9] = molecular target: NUAK family SNF1-like kinase 2 (Homo sapiens) (UniProt Q9H093); assay: Inhibition of biotinylated ligand binding to wild-type human partial length SNARK (P22 to A333 residues) expressed in mammalian expression system at 50 nM measured after 1 hr by kinomescan assay relative to control; procedure, shortened: as §1
[10] = molecular target: Mitogen-activated protein kinase 13 (Homo sapiens) (UniProt O15264); assay: Inhibition of biotinylated ligand binding to wild-type human full length p38-delta (M1 to L365 residues) expressed in bacterial expression system at 50 nM measured after 1 hr by kinomescan assay relative to control; procedure, shortened: as §2
[11] = Selectivity ratio of EC50 for rat NRK cells to EC50 for human MOLM13 cells; format: toxicity; conditions: NRK cells versus MOLM13 cells, read-out: Ratio EC50
[12] = system: MOLM-13; assay: cells; conditions: Homo sapiens, MOLM-13, 48 h
[13] = molecular target: Phosphatidylinositol 4-phosphate 5-kinase type-1 alpha (Homo sapiens) (UniProt Q99755); assay: Inhibition of biotinylated ligand binding to wild-type human full length PIP5K1A (M1 to H562 residues) expressed in bacterial expression system at 50 nM measured after 1 hr by kinomescan assay relative to control; procedure, shortened: as §2
Phosphatidylinositol 4-phosphate 5-kinase type-1 alpha (Homo sapiens), sequence (Q99755 whole entry, the tested form may be a part): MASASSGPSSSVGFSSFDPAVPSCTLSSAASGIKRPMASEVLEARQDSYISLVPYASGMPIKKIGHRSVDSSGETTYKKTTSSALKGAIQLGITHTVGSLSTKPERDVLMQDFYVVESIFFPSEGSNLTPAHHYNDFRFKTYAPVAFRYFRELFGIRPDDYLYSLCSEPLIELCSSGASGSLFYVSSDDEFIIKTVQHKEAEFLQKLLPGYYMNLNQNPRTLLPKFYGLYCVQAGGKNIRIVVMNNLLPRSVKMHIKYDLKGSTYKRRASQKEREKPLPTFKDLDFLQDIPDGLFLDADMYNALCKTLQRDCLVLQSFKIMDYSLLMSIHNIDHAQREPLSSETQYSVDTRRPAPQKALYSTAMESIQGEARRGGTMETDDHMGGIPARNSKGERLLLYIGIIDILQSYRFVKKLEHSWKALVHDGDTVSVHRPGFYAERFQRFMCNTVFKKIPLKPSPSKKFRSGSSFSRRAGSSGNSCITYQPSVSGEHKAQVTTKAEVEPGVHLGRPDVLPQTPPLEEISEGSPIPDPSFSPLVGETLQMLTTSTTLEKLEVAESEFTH

[14] = molecular target: Interleukin-1 receptor-associated kinase 3 (Homo sapiens) (UniProt Q9Y616); assay: Inhibition of biotinylated ligand binding to wild-type human partial length IRAK3 (V147 to E596 residues) expressed in bacterial expression system at 50 nM measured after 1 hr by kinomescan assay relative to control; procedure, shortened: as §2
Interleukin-1 receptor-associated kinase 3 (Homo sapiens), sequence (Q9Y616 whole entry, the tested form may be a part): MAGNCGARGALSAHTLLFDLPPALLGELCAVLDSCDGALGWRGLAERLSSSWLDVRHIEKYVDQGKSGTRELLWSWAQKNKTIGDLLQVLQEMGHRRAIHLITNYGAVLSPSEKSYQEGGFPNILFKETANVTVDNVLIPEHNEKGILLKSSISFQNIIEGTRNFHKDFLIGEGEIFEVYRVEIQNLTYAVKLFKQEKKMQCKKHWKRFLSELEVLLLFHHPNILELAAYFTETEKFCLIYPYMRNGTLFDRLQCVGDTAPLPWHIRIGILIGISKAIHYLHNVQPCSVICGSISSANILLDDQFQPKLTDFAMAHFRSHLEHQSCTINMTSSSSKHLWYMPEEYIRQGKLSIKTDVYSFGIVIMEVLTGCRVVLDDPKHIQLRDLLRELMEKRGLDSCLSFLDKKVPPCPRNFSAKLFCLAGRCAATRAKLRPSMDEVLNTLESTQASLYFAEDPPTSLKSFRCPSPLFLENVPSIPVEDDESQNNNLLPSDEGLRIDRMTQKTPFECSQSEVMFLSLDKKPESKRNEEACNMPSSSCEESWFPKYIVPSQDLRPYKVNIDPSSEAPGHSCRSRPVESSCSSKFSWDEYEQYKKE

[15] = molecular target: Rho-associated protein kinase 2 (Homo sapiens) (UniProt O75116); assay: Inhibition of biotinylated ligand binding to wild-type human partial length ROCK2 (M1 to T431 residues) expressed in mammalian expression system at 50 nM measured after 1 hr by kinomescan assay relative to control; procedure, shortened: as §1
Rho-associated protein kinase 2 (Homo sapiens), sequence (O75116 whole entry, looked up, the tested form may be a part): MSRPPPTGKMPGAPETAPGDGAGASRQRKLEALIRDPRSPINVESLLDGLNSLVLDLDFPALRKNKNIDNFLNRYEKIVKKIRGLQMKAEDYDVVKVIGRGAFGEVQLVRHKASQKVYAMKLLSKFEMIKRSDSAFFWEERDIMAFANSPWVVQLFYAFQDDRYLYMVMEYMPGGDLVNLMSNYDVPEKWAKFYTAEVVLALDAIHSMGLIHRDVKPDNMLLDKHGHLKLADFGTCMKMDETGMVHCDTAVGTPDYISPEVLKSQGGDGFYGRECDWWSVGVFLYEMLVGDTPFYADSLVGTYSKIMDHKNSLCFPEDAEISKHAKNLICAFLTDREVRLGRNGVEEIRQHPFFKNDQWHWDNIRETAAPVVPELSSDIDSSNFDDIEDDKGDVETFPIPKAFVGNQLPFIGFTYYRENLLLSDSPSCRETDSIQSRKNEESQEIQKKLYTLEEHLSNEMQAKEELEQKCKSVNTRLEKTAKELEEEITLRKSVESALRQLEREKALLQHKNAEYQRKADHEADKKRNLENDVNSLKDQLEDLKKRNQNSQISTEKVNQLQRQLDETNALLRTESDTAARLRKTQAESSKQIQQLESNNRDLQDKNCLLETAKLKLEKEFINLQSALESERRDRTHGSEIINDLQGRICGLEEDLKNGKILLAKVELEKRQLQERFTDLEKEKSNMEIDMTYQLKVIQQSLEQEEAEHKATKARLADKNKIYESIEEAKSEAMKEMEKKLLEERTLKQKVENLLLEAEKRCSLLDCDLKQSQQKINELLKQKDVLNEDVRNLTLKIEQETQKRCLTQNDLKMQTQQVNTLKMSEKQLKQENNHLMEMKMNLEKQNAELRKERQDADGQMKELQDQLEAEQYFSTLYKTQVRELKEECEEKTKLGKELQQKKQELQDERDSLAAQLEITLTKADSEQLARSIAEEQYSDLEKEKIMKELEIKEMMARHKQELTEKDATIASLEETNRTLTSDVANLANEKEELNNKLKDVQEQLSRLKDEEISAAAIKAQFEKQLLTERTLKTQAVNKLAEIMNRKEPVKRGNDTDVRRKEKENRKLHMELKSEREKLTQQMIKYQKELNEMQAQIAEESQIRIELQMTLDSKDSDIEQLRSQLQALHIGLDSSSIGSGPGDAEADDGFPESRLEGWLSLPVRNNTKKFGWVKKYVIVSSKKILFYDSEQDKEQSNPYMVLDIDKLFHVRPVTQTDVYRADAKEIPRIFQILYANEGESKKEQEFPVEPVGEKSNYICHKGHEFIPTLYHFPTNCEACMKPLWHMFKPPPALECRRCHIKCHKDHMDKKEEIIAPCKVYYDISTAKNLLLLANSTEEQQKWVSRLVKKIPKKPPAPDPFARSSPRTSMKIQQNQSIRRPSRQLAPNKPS

[16] = Selectivity ratio of EC50 for rat NRK cells to EC50 for human OCI-AML3 cells; format: toxicity; conditions: NRK cells versus OCI-AML3 cells, read-out: Ratio EC50
[17] = molecular target: BMP-2-inducible protein kinase (Homo sapiens) (UniProt Q9NSY1); assay: Inhibition of biotinylated ligand binding to wild-type human partial length BIKE (S34 to N329 residues) expressed in bacterial expression system at 50 nM measured after 1 hr by kinomescan assay relative to control; procedure, shortened: as §2
BMP-2-inducible protein kinase (Homo sapiens), sequence (Q9NSY1 whole entry, looked up, the tested form may be a part): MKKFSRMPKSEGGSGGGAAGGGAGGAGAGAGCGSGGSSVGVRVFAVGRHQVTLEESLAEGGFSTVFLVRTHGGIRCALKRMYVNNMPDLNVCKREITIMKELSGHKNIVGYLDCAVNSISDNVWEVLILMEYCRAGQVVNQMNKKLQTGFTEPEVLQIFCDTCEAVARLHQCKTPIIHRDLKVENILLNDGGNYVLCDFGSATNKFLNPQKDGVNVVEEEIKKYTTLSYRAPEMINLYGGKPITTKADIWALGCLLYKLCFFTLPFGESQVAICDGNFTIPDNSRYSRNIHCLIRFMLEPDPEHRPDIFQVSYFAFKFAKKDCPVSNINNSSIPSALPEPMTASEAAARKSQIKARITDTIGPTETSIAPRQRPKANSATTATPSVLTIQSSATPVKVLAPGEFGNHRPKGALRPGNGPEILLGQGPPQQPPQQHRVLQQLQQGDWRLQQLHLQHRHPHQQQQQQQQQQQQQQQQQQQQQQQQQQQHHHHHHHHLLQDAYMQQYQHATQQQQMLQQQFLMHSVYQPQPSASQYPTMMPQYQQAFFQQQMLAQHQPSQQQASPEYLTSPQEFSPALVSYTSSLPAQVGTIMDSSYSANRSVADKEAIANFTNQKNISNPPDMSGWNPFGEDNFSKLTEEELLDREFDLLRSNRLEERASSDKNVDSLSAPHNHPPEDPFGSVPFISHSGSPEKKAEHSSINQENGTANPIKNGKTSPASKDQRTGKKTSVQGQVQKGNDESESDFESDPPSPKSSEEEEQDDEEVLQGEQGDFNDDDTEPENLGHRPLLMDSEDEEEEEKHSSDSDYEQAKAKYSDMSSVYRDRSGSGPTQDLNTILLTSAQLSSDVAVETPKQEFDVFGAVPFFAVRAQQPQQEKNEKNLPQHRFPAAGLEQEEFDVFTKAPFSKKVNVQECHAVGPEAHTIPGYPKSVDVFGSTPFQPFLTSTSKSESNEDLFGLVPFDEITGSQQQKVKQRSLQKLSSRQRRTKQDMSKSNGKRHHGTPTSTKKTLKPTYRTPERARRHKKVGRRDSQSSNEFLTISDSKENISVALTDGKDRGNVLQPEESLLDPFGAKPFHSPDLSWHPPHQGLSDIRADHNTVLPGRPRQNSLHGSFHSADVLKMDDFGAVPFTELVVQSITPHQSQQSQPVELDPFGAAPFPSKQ

[18] = molecular target: Activin receptor type-1 (Homo sapiens) (UniProt Q04771); assay: Inhibition of biotinylated ligand binding to wild-type human ACVR1 (C188 to C509 residues) expressed in bacterial expression system at 50 nM measured after 1 hr by kinomescan assay relative to control; procedure, shortened: as §2
[19] = system: MV4-11; assay: cells; conditions: Homo sapiens, MV4-11, 48 h
[20] = molecular target: Serine/threonine-protein kinase 32C (Homo sapiens) (UniProt Q86UX6); assay: Inhibition of biotinylated ligand binding to wild-type human partial length YANK3 (M68 to G486 residues) expressed in bacterial expression system at 50 nM measured after 1 hr by kinomescan assay relative to control; procedure, shortened: as §2
Serine/threonine-protein kinase 32C (Homo sapiens), sequence (Q86UX6 whole entry, the tested form may be a part): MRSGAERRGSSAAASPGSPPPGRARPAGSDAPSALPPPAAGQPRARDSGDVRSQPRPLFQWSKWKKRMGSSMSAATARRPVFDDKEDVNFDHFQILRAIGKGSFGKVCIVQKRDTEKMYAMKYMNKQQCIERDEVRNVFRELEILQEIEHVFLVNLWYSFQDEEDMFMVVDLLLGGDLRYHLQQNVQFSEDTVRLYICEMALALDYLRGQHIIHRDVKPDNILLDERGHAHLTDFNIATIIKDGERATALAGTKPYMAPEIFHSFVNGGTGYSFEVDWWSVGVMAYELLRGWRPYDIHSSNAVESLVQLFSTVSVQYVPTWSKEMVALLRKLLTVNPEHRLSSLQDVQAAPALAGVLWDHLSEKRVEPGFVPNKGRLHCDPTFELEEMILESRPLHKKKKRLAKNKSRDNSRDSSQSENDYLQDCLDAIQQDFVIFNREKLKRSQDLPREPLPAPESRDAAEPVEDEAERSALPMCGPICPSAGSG

[21] = molecular target: Serine/threonine-protein kinase RIO3 (Homo sapiens) (UniProt O14730); assay: Inhibition of biotinylated ligand binding to wild-type human full length RIOK3 (M1 to E519 residues) expressed in bacterial expression system assessed at 50 nM measured after 1 hr by kinomescan assay relative to control; procedure, shortened: as §2
[22] = molecular target: Cyclin-dependent kinase 19 (Homo sapiens) (UniProt Q9BWU1); assay: Inhibition of biotinylated ligand binding to wild-type human partial length CDK11 (M1 to N360 residues) expressed in bacterial expression system at 50 nM measured after 1 hr by kinomescan assay relative to control
Procedure, shortened: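 T7 phage-tagged kinase lysates from E. coli BL21 were mixed with streptavidin beads carrying biotinylated ligand and 50 nM compound. Incubated 1 h at room temperature with shaking, washed, then eluted 30 min with 0.5 μM non-biotinylated ligand. Kinase was quantified by qPCR. POC = (test − positive)/(DMSO − positive) ×100, with a control compound as positive.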

[23] = molecular target: Vascular endothelial growth factor receptor 3 (Homo sapiens) (UniProt P35916); assay: Inhibition of biotinylated ligand binding to wild-type human partial length FLT4 (E821 to E1196 residues) expressed in bacterial expression system at 50 nM measured after 1 hr by kinomescan assay relative to control; procedure, shortened: as §2

`CN(C)[C@@H]1CC[C@@]2(C)[C@@H](CC[C@@H]3[C@@H]2CC[C@]2(C)C(c4cccc5cnccc45)=CC[C@@H]32)C1` gave a Kd [1] of 0.0035 µM, an inhibition [2] of over 80% and an inhibition [3] of over 80%. The inhibition [4] was over 80%, the EC50 [5] was 4.8 µM and the inhibition [6] was over 80%. The inhibition [7] was over 80%, the inhibition [8] was over 80% and the inhibition [9] was over 80%. For the same compound, the inhibition [10] was over 80%, the selectivity ratio [11] was 3 to 4 and the EC50 [12] was 5.9 µM. It also gave an inhibition [13] of over 80%, an inhibition [14] of over 80% and an inhibition [15] of over 80%. It also gave a selectivity ratio [16] of 3 to 4, an inhibition [17] of over 80% and an inhibition [18] of over 80%. For the same compound, the EC50 [19] was 5.4 µM, the inhibition [20] was over 80% and the inhibition [21] was over 80%. It also gave an inhibition [22] of over 80% and an inhibition [23] of over 80%.
